In ChEMBL document CHEMBL4340573, “New pyrazolopyrimidine derivatives as Leishmania amazonensis arginase inhibitors” (Bioorg Med Chem, 2019):
Active and inactive are the calls of the source. No cut-off for these calls is given here.

Columns and labels:
Arginase [1] = molecular target: T1, Arginase (Leishmania amazonensis, UniProt O96394); assay: Inhibition of recombinant Leishmania amazonensis arginase expressed in Escherichia coli using L-arginine as substrate
How it was run: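 Recombinant E. coli-expressed LaARG was run with L-arginine at 25, 50 and 100 mM separately. Inhibitor was 200 to 0.05 µM by 4-fold serial dilution, in triplicate in two independent experiments. IC50 came from nonlinear sigmoidal regression of log dose versus enzyme activity; reported IC50 values are at 50 mM substrate.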

[2] = (§1) Cytotoxicity against Swiss mouse peritoneal macrophages assessed as reduction in cell viability incubated for 48 hrs by MTT assay; type: cell-based, Peritoneal macrophage; conditions: Swiss, peritoneal macrophages, read-out: LC50
How it was run: (§2)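 Peritoneal cells harvested in RPMI 96 h after 3% thioglycolate (1 mL) in male Swiss mice (18-20 g). Plated at 10^5 cells/well in RPMI 1640 with 10% FBS and 2 mM glutamine. After 24 h, exposed to compound up to 200 µM, 48 h, 37 °C, 5% CO2. MTT 0.45 mg/mL added for 4 h, OD at 570. LC50 derived; at least 2 runs in triplicate.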

Leishmania amazonensis [3] = assay: Antileishmanial activity against Leishmania amazonensis LTB0016 amastigotes assessed as induction of parasite morality at 30 uM incubated for 48 hrs by Alamar blue dye based assay relative to control; type: functional; conditions: LTB0016, 48 h
How it was run: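 Amastigotes purified by mechanical dissociation in RPMI from paw skin lesions of male Swiss Webster mice 30 days after subcutaneous infection with 10^6 amastigotes. Parasites at 10^6/well exposed 48 h at 32 °C, 5% CO2, with compound up to 30 µM (DMSO ≤0.6% final). Then 24 h with 10% AlamarBlue, OD read at 570-600 nm; pentamidine as reference.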

[4] = molecular target: Arginase (Leishmania amazonensis) (UniProt O96394); assay: Inhibition of recombinant Leishmania amazonensis arginase expressed in Escherichia coli at 100 uM using L-arginine as substrate relative to control
How it was run: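 Recombinant LaARG was expressed in E. coli. Single-point screen: 100 µM compound with 50 mM L-arginine in 50 mM CHES, pH 9.5. DMSO stocks (70 mM) were diluted to 1 mM in deionized water before assay. Run in triplicate in two independent experiments.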

[5] = molecular target: Arginase (Leishmania amazonensis) (UniProt O96394); assay: Uncompetitive inhibition of recombinant Leishmania amazonensis arginase expressed in Escherichia coli assessed as dissociation constant for ternary complex enzyme-substrate-inhibitor using L-arginine as substrate by Dixon or Cornish-Bowden plot analysis
How it was run: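 Kinetics on recombinant LaARG used L-arginine at 25, 50 and 100 mM, each with three inhibitor concentrations. Points are the mean of three independent experiments run in duplicate. Mechanism came from linear-regression Dixon and Cornish-Bowden plots. Kis (ESI complex dissociation constant) was taken from the intersection of lines on the Cornish-Bowden plot.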

[6] = molecular target: Arginase (Leishmania amazonensis) (UniProt O96394); assay: Competitive inhibition of recombinant Leishmania amazonensis arginase expressed in Escherichia coli using 25 to 100 mM L-arginine levels
Peritoneal macrophage = assay: as §1; type: cell-based; conditions: peritoneal macrophage, 48 h; how it was run: as §2
Leishmania amazonensis [7] = assay: Antileishmanial activity against Leishmania amazonensis LTB0016 amastigotes assessed as induction of parasite morality incubated for 48 hrs by Alamar blue dye based assay relative to control; type: functional, organism-based; conditions: LTB0016, 48 h
How it was run: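 Free amastigotes (LTB0016) were purified by mechanical dissociation in RPMI from paw skin lesions of male Swiss Webster mice 30 days after s.c. infection with 10^6 amastigotes. Parasites at 10^6/well were exposed to compounds up to 30 µM for 48 h at 32 °C in 5% CO2. AlamarBlue (10%) was then added for 24 h at 32 °C and OD read at 570-600 nm. Final DMSO was ≤0.6%.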

Arginase [8] = molecular target: T1, Arginase; assay: Non-competitive inhibition of Leishmania amazonensis arginase using L-arginine as substrate incubated for 15 mins

Row | Compound | IC50 (Arginase [1]) [µM] | CC50 at 48 h [2] [µM] | mortality at 30 µM (Leishmania amazonensis [3]) [%] | inhibition [4] [%] | K [5] [µM] | inhibition [6] | LC50 (Peritoneal macrophage) | EC50 (Leishmania amazonensis [7]) [µM] | IC50 (Arginase [8]) [µM] | Ki (Arginase [8]) [µM]
1 | NC(=S)NNc1ncnc2c1cnn2-c1ccccc1 | 12 | > 200 | 20 to 30 | 74.3 | 8.5 | inactive | – | – | – | –
2 | NC(=S)NNc1ncnc2c1cnn2-c1ccc(Cl)cc1 | > 100 | > 200 | 20 to 30 | 46 | – | – | – | – | – | –
3 | N#Cc1ccc(-n2ncc3c(NNC(N)=S)ncnc32)cc1 | 100 | – | – | 59.8 | – | – | Nd(Insoluble) | – | – | –
4 | Cc1ccc(-n2ncc3c(NNC(N)=S)ncnc32)cc1 | > 100 | – | – | 42.2 | – | – | Nd(Insoluble) | – | – | –
5 | NC(=S)NNc1ncnc2c1cnn2-c1ccc(F)cc1 | > 100 | > 200 | 20 to 30 | 36.4 | – | – | – | – | – | –
6 | N=C(N)c1ccc(OCCCCCOc2ccc(C(=N)N)cc2)cc1 [PENTAMIDINE] | – | 17.2 | – | – | – | – | – | 0.8 | – | –
7 | NC(=S)NNc1ncnc2c1cnn2-c1ccc(C(F)(F)F)cc1 | 47 | > 200 | 20 to 30 | 73.8 | 29 | inactive | – | – | – | –
8 | Cc1cc(NNC(N)=S)n2nc(C(F)(F)F)nc2n1 | 16.5 | > 200 | 20 to 30 | 81 | 17 | – | – | – | 16.5 | 17
